Screening results deposited in PubChem by Johns Hopkins Ion Channel Center.
KCNQ1 block = human KCNQ1 channel inhibition | P51787 | CHO-K1 KCNQ1, FluxOR thallium flux fluorescence; stronger effect = higher value | B-score at 10 µM | 310,000 tested, 1.3% active;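 active means compounds whose thallium flux B-score, printed positive for inhibition, exceeds three library SD while starting fluorescence stays within three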;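 further: channel opened by potassium depolarization with thallium stimulus after 20 min compound exposure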
KCNK9 block = human KCNK9 channel inhibition | B-score at 10 µM | Q9NPC2 | 310,000 tested, 1.2% active | AID 488922 | HEK293 KCNK9, FluxOR thallium flux fluorescence; stronger effect = lower value;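 active means ratio B-score over 3 SD below the library mean, with starting fluorescence within 5 SD of its mean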;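 further: negative B-score means less thallium flux so channel inhibition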
Target sequence (Q9NPC2 whole entry, looked up): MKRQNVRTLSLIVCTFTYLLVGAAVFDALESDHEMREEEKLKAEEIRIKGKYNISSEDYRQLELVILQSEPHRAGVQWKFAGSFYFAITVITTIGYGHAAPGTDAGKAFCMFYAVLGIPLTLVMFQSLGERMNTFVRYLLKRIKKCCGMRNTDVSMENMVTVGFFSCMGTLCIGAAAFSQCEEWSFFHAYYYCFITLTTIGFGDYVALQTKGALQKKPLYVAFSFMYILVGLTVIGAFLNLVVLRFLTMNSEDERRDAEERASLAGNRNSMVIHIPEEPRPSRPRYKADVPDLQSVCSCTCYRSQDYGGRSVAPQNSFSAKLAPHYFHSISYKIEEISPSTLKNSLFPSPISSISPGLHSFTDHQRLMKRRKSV
KCNQ1 act = potentiates or activates the human KCNQ1 potassium channel; 310,000 tested, 0.35% active; CHO-K1 KCNQ1, thallium flux FluxOR fluorescence; stronger effect = higher value; P51787; AID 2648; B-score at 10 µM;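 active means fluorescence ratio B-score, a plate-corrected score, at least three library SD, with initial intensity B-score within 5 SD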
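Assay system: CHO-K1 cells stably expressing KCNQ1. Medium: assay buffer for compound exposure, DMSO matched across wells. Timing: 37 °C overnight plating, 90-min dark dye load, 20-min compound pretreatment. Signal: kinetic FluxOR fluorescence, 10 s baseline plus 110 s post-stimulus.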
KCNK3 inh = human KCNK3 channel inhibition, primary screen. CHO-KCNK3 thallium flux, FluxOR fluorescence; stronger effect = lower value. 340,000 tested, 0.84% active. B-score at 10 µM. O14649;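 active means B-score under library mean minus 4 SD, starting fluorescence ratio at most library mean plus 5 SD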;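 further: more negative B-score means stronger inhibition of thallium flux through KCNK3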
hERG rescue = shields human hERG channel from block by proarrhythmic agents; CHO-hERG, FluxOR thallium flux, dofetilide IC70 present; activation (rescue from dofetilide block), less the hit threshold, % at 10 µM; AID 1511; 310,000 tested, 0.51% active; Q12809;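 active means activation above the mean of controls blocked by dofetilide plus 5 SD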;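 further: thallium influx through hERG after potassium depolarization seen as dye fluorescence rise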
* marks the source's active call; other numbers are inactive results; i = inactive; · = no result given. Sampled rows, rich in hits. Any-hit rate of the full collection: about 3.1%.

SMILES | KCNQ1 block | KCNK9 block | KCNQ1 act | KCNK3 inh | hERG rescue
COC(=O)[C@]1(C)N[C@H](CN(C)C(=O)c2ccc(F)cc2)[C@@H]2C(=O)N(C)C(=O)[C@@H]21 | · | · | · | i | ·
CN(C)C(CNC(=S)Nc1cccc(Cl)c1)c1cccnc1 (configuration not stated) | i | i | i | i | -6.1
O=C(NC(=S)Nc1ccccc1N1CCCC1)c1ccc([N+](=O)[O-])cc1 | i | i | 8* | i | 8.1*
N[C@@H](Cc1ccc(O)cc1)c1nnc([C@H](CC(=O)O)NC(=O)C2CCNCC2)o1 | i | i | i | i | -6.2
O=C(CCC(=O)Nc1cccc(Cl)c1)N/N=C/c1cc([N+](=O)[O-])ccc1O | i | i | i | i | -6.0
CN1C(=O)CSc2ccc(NC(=O)Nc3ccccn3)cc21 | i | i | i | i | 1.1
COc1ccc(C(=O)CC(=O)C(=O)Nc2ccc(C)cc2Cl)cc1 | i | i | i | i | 55.8*
CC(C)Oc1cccc(C(=O)Nc2ccccc2N2CCOCC2)c1 | i | i | i | i | -5.2
O=C(COC(=O)COc1ccc(Cl)cc1)Nc1ccc(N2CCOCC2)cc1 | i | i | i | i | -13.1
Cc1ccc2c(CSc3nc4ccccc4c(=O)n3CCCO)cc(=O)oc2c1 | · | · | · | -9.07* | ·
C/C=C(\C)C(=O)OC1[C@H](OC(C)=O)C2(CO)C(CC1(C)C)C1=CCC3C4(C)CCC(O[C@@H]5O[C@H](C(=O)O)[C@@H](O[C@@H]6O[C@H](CO)[C@@H](O)[C@H](O)[C@H]6O)[C@H](O)[C@H]5O[C@H]5O[C@H](CO)[C@@H](O)[C@H](O)[C@H]5O)[C@](C)(CO)C4CCC3(C)[C@]1(C)C[C@H]2O (some centres not stated) | · | · | · | i | ·
Oc1ccc2ccccc2c1N=Nc1ccccn1 | i | -7.34* | i | i | -6.1
CCC(C)NC(=O)COc1ccccc1[N+](=O)[O-] (configuration not stated) | i | i | i | i | -5.0
O=C1C2C3C=CC(C3)C2C(=O)N1c1ccc(Cc2ccncc2)cc1 (configuration not stated) | i | i | i | i | -4.1
COc1cc(CNc2ncnc3c2[nH]c2ccc(C)cc23)cc(OC)c1 | i | i | i | i | -12.8
COC(=O)C1=C(C)Nc2nnnn2C1c1ccc(Cl)cc1Cl (configuration not stated) | i | i | 18* | i | -4.8
Cc1cc(C)cc(C(=O)Nc2ccc(NC(=O)Cc3ccccc3)cc2)c1 | i | i | i | i | 6.2*
O=C(NC(=S)Nc1nc2c(ccc3ccccc32)s1)c1cccs1 | i | i | 9* | i | 0.2
CCOC(=O)c1cnc2c(C)c(Cl)ccc2c1Nc1ccc(S(=O)(=O)Nc2ncccn2)cc1 | i | i | i | · | -3.8
COc1ccc(-c2sc(NC(C)=O)nc2-c2ccccc2)cc1 | i | i | i | i | -7.6
